Converted amounts (≈) assume the structure as drawn.
Columns and labels:
[1] = target: T1, C-X-C chemokine receptor type 3 (Homo sapiens) (UniProt P49682); assay: Antagonist activity at human CXCR3 expressed in CHO cells by [35S]GTP-gamma-S binding assay at 10 uM; format: functional, cell-based
T1 sequence (whole entry): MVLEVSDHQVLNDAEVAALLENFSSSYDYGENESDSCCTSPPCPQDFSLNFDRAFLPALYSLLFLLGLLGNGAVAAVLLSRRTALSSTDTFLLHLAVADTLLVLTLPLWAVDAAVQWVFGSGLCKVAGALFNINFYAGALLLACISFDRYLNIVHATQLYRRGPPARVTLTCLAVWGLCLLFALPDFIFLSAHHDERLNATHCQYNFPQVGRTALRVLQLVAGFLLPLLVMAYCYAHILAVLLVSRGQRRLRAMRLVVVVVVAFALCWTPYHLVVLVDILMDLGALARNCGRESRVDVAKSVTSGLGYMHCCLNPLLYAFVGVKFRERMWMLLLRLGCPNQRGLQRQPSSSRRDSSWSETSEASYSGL

[2] = target: T2, C-X-C chemokine receptor type 3 (Homo sapiens, UniProt P49682); assay: Antagonist activity at human CXCR3 expressed in CHO cells by [35S]GTP-gamma-S binding assay; format: functional, cell-based
T2 sequence (P49682 whole entry): T1 sequence (whole entry)

[3] = Aqueous solubility at pH 6.5; format: physicochemical
[4] = Distribution coefficient, log D of the compound; format: physicochemical; details: octanol/water
[5] = Clearance in mouse liver microsomes at 0.5 uM; format: ADME, Microsome
How it was run: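 Clearance determined in mouse liver microsomes with compound at 0.5 µM.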

[6] = Clearance in mouse at 1 mg/kg, iv; format: ADME, organism-based; design: dose 1 mg/kg, route intravenous; details: in vivo
How it was run: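 Mice given 1 mg/kg intravenously; clearance determined.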

[7] = target: T3, C-X-C chemokine receptor type 3 (Mus musculus, UniProt O88410); assay: Antagonist activity at mouse CXCR3 by [35S]GTP-gamma-S binding assay; format: functional
T3 sequence (O88410 whole entry): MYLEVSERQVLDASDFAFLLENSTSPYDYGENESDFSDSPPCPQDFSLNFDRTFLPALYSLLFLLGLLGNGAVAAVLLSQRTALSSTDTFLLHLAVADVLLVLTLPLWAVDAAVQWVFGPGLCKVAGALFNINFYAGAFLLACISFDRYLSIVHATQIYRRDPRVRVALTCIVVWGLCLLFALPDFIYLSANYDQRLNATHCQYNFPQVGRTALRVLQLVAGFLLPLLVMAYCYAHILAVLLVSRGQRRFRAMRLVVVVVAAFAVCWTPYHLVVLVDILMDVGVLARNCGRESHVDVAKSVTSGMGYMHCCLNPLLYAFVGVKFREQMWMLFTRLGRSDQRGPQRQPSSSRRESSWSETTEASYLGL

[8] = target: Cytochrome P450 2D6 (Homo sapiens, UniProt P10635); assay: Inhibition at human CYP2D6; format: ADME
Cytochrome P450 2D6, sequence (P10635 whole entry): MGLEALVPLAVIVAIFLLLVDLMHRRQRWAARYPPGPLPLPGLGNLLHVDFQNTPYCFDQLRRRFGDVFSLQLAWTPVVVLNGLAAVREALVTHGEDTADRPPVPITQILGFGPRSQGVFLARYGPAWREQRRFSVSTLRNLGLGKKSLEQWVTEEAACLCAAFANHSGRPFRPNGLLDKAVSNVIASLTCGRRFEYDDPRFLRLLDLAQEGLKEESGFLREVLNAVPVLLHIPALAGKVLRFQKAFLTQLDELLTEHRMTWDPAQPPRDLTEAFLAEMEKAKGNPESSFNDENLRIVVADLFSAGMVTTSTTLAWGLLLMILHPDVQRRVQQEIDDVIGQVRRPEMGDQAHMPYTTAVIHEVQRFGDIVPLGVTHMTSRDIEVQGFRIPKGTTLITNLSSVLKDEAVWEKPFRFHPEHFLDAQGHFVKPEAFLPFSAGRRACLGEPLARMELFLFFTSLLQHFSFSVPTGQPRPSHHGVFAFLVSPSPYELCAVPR

Row | SMILES | Ki [2] | further results
1 | O=C(Nc1ccsc1)NC1CCN(C/C2=C/CCCCCC2)CC1 |  | Intrinsic activity [1]: < 50%
2 | CC1(C)[C@H]2CC=C(CN3CCC(NC(=O)Nc4cccc(CO)c4)CC3)[C@@H]1C2 |  | Intrinsic activity [1]: < 50%
3 | O=C(Nc1ccc2ccccc2c1)NC1CCN(CC23C=CC(CC2)C3)CC1 (stereo not given) |  | Intrinsic activity [1]: < 50%
4 | CC1(C)[C@H]2CC=C(CN3CCC(NC(=O)Nc4ccc(OC(F)(F)F)cc4)CC3)[C@@H]1C2 | 175 nM | 
5 | CC1(C)[C@H]2CC=C(CN3CCC(NC(=O)Nc4ccccc4)CC3)[C@@H]1C2 | 2000 nM | 
6 | CC1(C)[C@H]2CC=C(CN3CCC(NC(=O)Nc4cncc(-c5cccs5)c4)CC3)[C@@H]1C2 | 70 nM | solubility [3]: 4 µg/mL (≈ 9.16 µM); logD [4]: 3.47; microsomal CLint at 0.5 µM [5]: 324 µL/min/mg; clearance [6]: 112 mL/min/kg
7 | CC1(C)[C@H]2CC=C(CN3CCC(NC(=O)Nc4cncc(-c5ccsc5)c4)CC3)[C@@H]1C2 | 107 nM | 
8 | CC1(C)[C@H]2CC=C(CN3CCC(NC(=O)Nc4cc(F)cc(F)c4)CC3)[C@@H]1C2 | 171 nM | 
9 | CC1(C)[C@H]2CC=C(CN3CCC(NC(=O)Nc4cc(F)cc(C(F)(F)F)c4)CC3)[C@@H]1C2 | 16 nM | 
10 | CC1(C)[C@H]2CC=C(CN3CCC(NC(=O)Nc4ccc(-c5ccccc5Cl)s4)CC3)[C@@H]1C2 | 46 nM | 
11 | CC1(C)[C@H]2CC=C(C[N+]3(C)CCC(NC(=O)Nc4cc(F)cc(C(F)(F)F)c4)CC3)[C@@H]1C2.[I-] (stereo not given in full) | 28 nM | solubility [3]: 55 µg/mL; logD [4]: 2.35; microsomal CLint at 0.5 µM [5]: 66 µL/min/mg; clearance [6]: 34.5 mL/min/kg
12 | CC1(C)[C@H]2CC=C(CN3CCC(NC(=O)Nc4cc(F)cc(OC5CCOC5)c4)CC3)[C@@H]1C2 (stereo not given in full) | 83 nM | solubility [3]: 874 µg/mL (≈ 1910 µM); logD [4]: 3; microsomal CLint at 0.5 µM [5]: 97 µL/min/mg
13 | O=C(Nc1ccc2ccccc2c1)NC1CCN(CCCc2ccccc2)CC1 | 2200 nM | 
14 | CC1(C)[C@H]2CC=C(CN3CCC(NC(=O)Nc4cc(C(F)(F)F)ccc4F)CC3)[C@@H]1C2 | 229 nM | 
15 | N#Cc1cccc(NC(=O)NC2CCN(C/C3=C/CCCCCC3)CC2)c1 |  | Intrinsic activity [1]: < 50%
16 | CC1(C)[C@H]2CC=C(CN3CCC(NC(=O)Nc4ccc(-c5ccc(C(F)(F)F)cc5)s4)CC3)[C@@H]1C2 | 39 nM | 
17 | CC1(C)[C@H]2CC=C(CN3CCC(NC(=O)Nc4cncc(Br)c4)CC3)[C@@H]1C2 | 171 nM | 
18 | CC1(C)[C@H]2CC=C(CN3CCC(NC(=O)Nc4ccc(F)c(C(F)(F)F)c4)CC3)[C@@H]1C2 | 81 nM | 
19 | O=C(Nc1cccc2ccccc12)NC1CCN(C/C2=C/CCCCCC2)CC1 |  | Intrinsic activity [1]: < 50%
20 | O=C(Nc1ccc2ccccc2c1)NC1CCN(CCc2ccccc2)CC1 | 1300 nM | 
21 | CC1(C)[C@H]2CC=C(CN3CCC(NC(=O)Nc4ccc(-c5ccccc5)s4)CC3)[C@@H]1C2 | 191 nM | 
22 | CC1(C)[C@H]2CC=C(CN3CCC(NC(=O)Nc4cccc(OC(F)(F)F)c4)CC3)[C@@H]1C2 | 31 nM | 
23 | CC1(C)[C@H]2CC=C(CN3CCC(NC(=O)Nc4cccc(C(=O)O)c4)CC3)[C@@H]1C2 |  | Intrinsic activity [1]: < 50%
24 | CC1(C)[C@H]2CC=C(CN3CCC(NC(=O)Nc4cccc(OC5CCOCC5)c4)CC3)[C@@H]1C2 | 191 nM | 
25 | CC1(C)[C@H]2CC=C(CN3CCC(NC(=O)Nc4cccc(CN5CCOCC5)c4)CC3)[C@@H]1C2 |  | Intrinsic activity [1]: < 50%
26 | CC1(C)[C@H]2CC=C(CN3CCC(NC(=O)Nc4cc(C(F)(F)F)cc(C(F)(F)F)c4)CC3)[C@@H]1C2 | 73 nM | 
27 | N#Cc1ccc(NC(=O)NC2CCN(C/C3=C/CCCCCC3)CC2)cc1 |  | Intrinsic activity [1]: < 50%
28 | COc1cccc(-c2ccc(NC(=O)NC3CCN(CC4=CC[C@H]5C[C@@H]4C5(C)C)CC3)s2)c1 | 29 nM | 
29 | CC1(C)C2CC=C(CCN3CCC(NC(=O)Nc4ccc5ccccc5c4)CC3)C1C2 (stereo not given) | 290 nM | 

Continued, in another order:

Row | Ki [2] | SMILES | further results
30 | 376 nM | COC(=O)c1cccc(NC(=O)NC2CCN(CC3=CC[C@H]4C[C@@H]3C4(C)C)CC2)c1 | 
31 | 3400 nM | O=C(Nc1cc(Cl)nc(Cl)c1)NC1CCN(C/C2=C/CCCCCC2)CC1 | 
32 | 141 nM | CC1(C)[C@H]2CC=C(CN3CCC(NC(=O)Nc4cccc(OC5CCOC5)c4)CC3)[C@@H]1C2 (stereo not given in full) | solubility [3]: 927 µg/mL (≈ 2110 µM); logD [4]: 3.87; microsomal CLint at 0.5 µM [5]: 287 µL/min/mg; clearance [6]: 222 mL/min/kg
33 | 108 nM | O=C(Nc1ccc(-c2ccccc2)s1)NC1CCN(C/C2=C/CCCCCC2)CC1 | 
34 | 47 nM | O=C(Nc1cc(F)cc(C(F)(F)F)c1)NC1CCN(C/C2=C/CCCCCC2)CC1 | 
35 | 41 nM | O=C(Nc1cc(Cl)cc(Cl)c1)NC1CCN(C/C2=C/CCCCCC2)CC1 | 
36 | 258 nM | CC(=O)c1cccc(NC(=O)NC2CCN(CC3=CC[C@H]4C[C@@H]3C4(C)C)CC2)c1 | 
37 | 637 nM | CC(=O)c1cccc(NC(=O)NC2CCN(C/C3=C/CCCCCC3)CC2)c1 | 
38 | 1040 nM | CC(C)(C)c1ccc(NC(=O)NC2CCN(C/C3=C/CCCCCC3)CC2)cc1 | 
39 | 660 nM | COC(=O)c1cccc(NC(=O)NC2CCN(C/C3=C/CCCCCC3)CC2)c1 | 
40 | 104 nM | O=C(Nc1cccc(OC(F)(F)F)c1)NC1CCN(C/C2=C/CCCCCC2)CC1 | 
41 | 88 nM | O=C(Nc1cccc(C(F)(F)F)c1)NC1CCN(C/C2=C/CCCCCC2)CC1 | 
42 | 306 nM | O=C(Nc1ccc(Oc2ccccc2)cc1)NC1CCN(C/C2=C/CCCCCC2)CC1 | 
43 | 201 nM | O=C(Nc1cccc(Cl)c1)NC1CCN(C/C2=C/CCCCCC2)CC1 | 
44 | 36 nM | O=C(Nc1cc(C(F)(F)F)cc(C(F)(F)F)c1)NC1CCN(C/C2=C/CCCCCC2)CC1 | 
45 | 110 nM | O=C(Nc1ccc2ccccc2c1)NC1CCN(C/C2=C/CCCCCC2)CC1 | Ki [7]: 400 nM; Ki [8]: 600 nM; solubility [3]: 1 µg/mL (≈ 2.55 µM); logD [4]: 4.95
46 | 429 nM | COc1cccc(NC(=O)NC2CCN(CC3=CC[C@H]4C[C@@H]3C4(C)C)CC2)c1 | 

From ChEMBL document CHEMBL1143784, “Identification and structure-activity relationships of 1-aryl-3-piperidin-4-yl-urea derivatives as CXCR3 receptor antagonists” (Bioorg Med Chem Lett, 2007)
